In ChEMBL document CHEMBL1137213, “New substituted piperazines as ligands for melanocortin receptors. Correlation to the X-ray structure of "THIQ"” (J Med Chem, 2004):

biological target: Melanocortin receptor 4 (Homo sapiens, UniProt P32245); assay: Binding affinity towards Melanocortin 4 receptor using [125I]NDP-MSH
Summary of the method: (§1)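 Human MC1, MC3, MC4 or MC5 receptor expressed in Sf9 cells by recombinant virus infection for 72 h; membranes prepared from these cells. Membranes (10 µg protein/100 µL) incubated with [125I]NDP-MSH and competing unlabeled ligand in 20 mM K-Hepes pH 7.4, 5 mM NaCl, 1 mM CaCl2, 0.5 mM MgCl2, 0.5 mg/mL BSA for 3 h at 25 °C. Ended by filtration through glass-fiber filters. Nonspecific binding set with 3 µM NDP-MSH.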

Melanocortin receptor 4, sequence (P32245 whole entry): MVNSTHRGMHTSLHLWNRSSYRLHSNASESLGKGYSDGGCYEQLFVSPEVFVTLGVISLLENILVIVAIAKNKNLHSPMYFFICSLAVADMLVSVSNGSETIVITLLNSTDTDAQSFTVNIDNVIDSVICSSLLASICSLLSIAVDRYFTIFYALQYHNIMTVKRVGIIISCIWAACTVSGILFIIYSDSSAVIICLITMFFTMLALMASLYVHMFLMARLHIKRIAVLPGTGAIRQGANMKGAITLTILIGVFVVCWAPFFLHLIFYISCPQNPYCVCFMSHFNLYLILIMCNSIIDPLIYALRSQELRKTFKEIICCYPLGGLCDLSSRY

SMILES | Ki
O=C(N[C@H](Cc1ccc(Cl)cc1)C(=O)N1CCN(C2(Cn3cncn3)CCCC2)CC1)C1Cc2ccccc2CN1 (stereo partly specified) | 1500 nM
O=C(N[C@H](Cc1ccc(Cl)cc1)C(=O)N1CCN(c2ccccc2)CC1)C1Cc2ccccc2CN1 (stereo partly specified) | 30000 nM
O=C(N[C@H](Cc1ccc(Cl)cc1)C(=O)N1CC[N+]([O-])(c2ccccc2)CC1)C1Cc2ccccc2CN1 (stereo partly specified) | 169000 nM
O=C(N[C@H](Cc1ccc(Cl)cc1)C(=O)N1CC[N+]([O-])(C2CCCCC2)CC1)C1Cc2ccccc2CN1 (stereo partly specified) | 57000 nM
O=C(N[C@H](Cc1ccc(Cl)cc1)C(=O)N1CCN(C2(Cn3cncn3)CCCCC2)CC1)C1Cc2ccccc2CN1 (stereo partly specified) | 1000 nM

The next lines start with the values.

Ki | SMILES
390 nM | O=C(N[C@H](Cc1ccc(Cl)cc1)C(=O)N1CCN(C2CCCCC2Cn2cncn2)CC1)C1Cc2ccccc2CN1 (stereo partly specified)
1400 nM | O=C(N[C@H](Cc1ccc(Cl)cc1)C(=O)N1CCN(C2CCCCC2)CC1)C1Cc2ccccc2CN1 (stereo partly specified)
860 nM | O=C(N[C@H](Cc1ccc(Cl)cc1)C(=O)N1CCN([C@H]2CCCC[C@@H]2n2cncn2)CC1)C1Cc2ccccc2CN1 (stereo partly specified)

biological target: Melanocortin receptor 5 (Homo sapiens, UniProt P33032); assay: Binding affinity towards Melanocortin 5 receptor using [125I]NDP-MSH; summary of the method: as §1
Sequence (P33032 whole entry): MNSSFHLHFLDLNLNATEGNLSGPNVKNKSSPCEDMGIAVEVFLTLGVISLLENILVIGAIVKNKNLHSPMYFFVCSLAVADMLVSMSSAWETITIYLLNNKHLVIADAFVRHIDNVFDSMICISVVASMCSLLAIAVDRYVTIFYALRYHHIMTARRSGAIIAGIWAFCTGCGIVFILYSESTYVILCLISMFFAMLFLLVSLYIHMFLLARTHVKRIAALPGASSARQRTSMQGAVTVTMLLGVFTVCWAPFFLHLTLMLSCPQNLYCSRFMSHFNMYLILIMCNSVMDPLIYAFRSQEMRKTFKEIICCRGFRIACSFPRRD

SMILES | Ki
O=C(N[C@H](Cc1ccc(Cl)cc1)C(=O)N1CCN(C2(Cn3cncn3)CCCC2)CC1)C1Cc2ccccc2CN1 (stereo partly specified) | 18 µM
O=C(N[C@H](Cc1ccc(Cl)cc1)C(=O)N1CCN(c2ccccc2)CC1)C1Cc2ccccc2CN1 (stereo partly specified) | 17 µM
O=C(N[C@H](Cc1ccc(Cl)cc1)C(=O)N1CCC(Cn2cncn2)(C2CCCCC2)CC1)[C@H]1Cc2ccccc2CN1 | 5 µM
O=C(N[C@H](Cc1ccc(Cl)cc1)C(=O)N1CC[N+]([O-])(c2ccccc2)CC1)C1Cc2ccccc2CN1 (stereo partly specified) | 94 µM
O=C(N[C@H](Cc1ccc(Cl)cc1)C(=O)N1CC[N+]([O-])(C2CCCCC2)CC1)C1Cc2ccccc2CN1 (stereo partly specified) | 102 µM
O=C(N[C@H](Cc1ccc(Cl)cc1)C(=O)N1CCN(C2(Cn3cncn3)CCCCC2)CC1)C1Cc2ccccc2CN1 (stereo partly specified) | 14 µM

Continued, values first:

Ki | SMILES
16 µM | O=C(N[C@H](Cc1ccc(Cl)cc1)C(=O)N1CCN(C2CCCCC2Cn2cncn2)CC1)C1Cc2ccccc2CN1 (stereo partly specified)
8.2 µM | O=C(N[C@H](Cc1ccc(Cl)cc1)C(=O)N1CCN(C2CCCCC2)CC1)C1Cc2ccccc2CN1 (stereo partly specified)
17 µM | O=C(N[C@H](Cc1ccc(Cl)cc1)C(=O)N1CCN([C@H]2CCCC[C@@H]2n2cncn2)CC1)C1Cc2ccccc2CN1 (stereo partly specified)
9.8 µM | O=C(N[C@H](Cc1ccc(Cl)cc1)C(=O)N1CCN([C@@H]2CCCC[C@H]2n2cncn2)CC1)C1Cc2ccccc2CN1 (stereo partly specified)

biological target: Melanocyte-stimulating hormone receptor (Homo sapiens, UniProt Q01726); assay: Binding affinity towards Melanocortin 1 receptor using [125I]NDP-MSH; summary of the method: as §1
Sequence (Q01726 whole entry): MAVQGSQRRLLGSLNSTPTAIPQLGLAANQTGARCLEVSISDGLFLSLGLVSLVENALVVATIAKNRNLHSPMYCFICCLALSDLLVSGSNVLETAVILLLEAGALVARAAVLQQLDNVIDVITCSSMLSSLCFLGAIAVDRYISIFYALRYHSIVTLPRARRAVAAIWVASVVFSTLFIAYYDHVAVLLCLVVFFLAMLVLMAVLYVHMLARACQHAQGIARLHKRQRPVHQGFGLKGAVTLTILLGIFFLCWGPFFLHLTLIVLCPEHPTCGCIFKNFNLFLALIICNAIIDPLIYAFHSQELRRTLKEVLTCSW

SMILES | Ki
O=C(N[C@H](Cc1ccc(Cl)cc1)C(=O)N1CCN(C2(Cn3cncn3)CCCC2)CC1)C1Cc2ccccc2CN1 (stereo partly specified) | 0.53 µM
O=C(N[C@H](Cc1ccc(Cl)cc1)C(=O)N1CCN(c2ccccc2)CC1)C1Cc2ccccc2CN1 (stereo partly specified) | 13 µM
O=C(N[C@H](Cc1ccc(Cl)cc1)C(=O)N1CC[N+]([O-])(c2ccccc2)CC1)C1Cc2ccccc2CN1 (stereo partly specified) | 36 µM
O=C(N[C@H](Cc1ccc(Cl)cc1)C(=O)N1CC[N+]([O-])(C2CCCCC2)CC1)C1Cc2ccccc2CN1 (stereo partly specified) | 152 µM
O=C(N[C@H](Cc1ccc(Cl)cc1)C(=O)N1CCN(C2(Cn3cncn3)CCCCC2)CC1)C1Cc2ccccc2CN1 (stereo partly specified) | 3.2 µM

Next, values leading:

Ki | SMILES
2 µM | O=C(N[C@H](Cc1ccc(Cl)cc1)C(=O)N1CCN(C2CCCCC2Cn2cncn2)CC1)C1Cc2ccccc2CN1 (stereo partly specified)
11 µM | O=C(N[C@H](Cc1ccc(Cl)cc1)C(=O)N1CCN(C2CCCCC2)CC1)C1Cc2ccccc2CN1 (stereo partly specified)
2.2 µM | O=C(N[C@H](Cc1ccc(Cl)cc1)C(=O)N1CCN([C@H]2CCCC[C@@H]2n2cncn2)CC1)C1Cc2ccccc2CN1 (stereo partly specified)
2 µM | O=C(N[C@H](Cc1ccc(Cl)cc1)C(=O)N1CCN([C@@H]2CCCC[C@H]2n2cncn2)CC1)C1Cc2ccccc2CN1 (stereo partly specified)

biological target: Melanocortin receptor 3 (Homo sapiens, UniProt P41968); assay: Binding affinity towards Melanocortin 3 receptor using [125I]NDP-MSH; summary of the method: as §1
Sequence (P41968 whole entry): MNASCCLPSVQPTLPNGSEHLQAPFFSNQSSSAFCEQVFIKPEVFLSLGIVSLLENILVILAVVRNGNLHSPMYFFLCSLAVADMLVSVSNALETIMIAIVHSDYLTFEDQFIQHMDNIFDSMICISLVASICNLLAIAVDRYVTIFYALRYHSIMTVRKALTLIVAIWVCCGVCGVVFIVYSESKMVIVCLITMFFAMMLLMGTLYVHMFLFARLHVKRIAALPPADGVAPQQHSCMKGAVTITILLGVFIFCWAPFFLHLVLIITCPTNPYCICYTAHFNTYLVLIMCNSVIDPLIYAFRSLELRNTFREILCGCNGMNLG

SMILES | Ki
O=C(N[C@H](Cc1ccc(Cl)cc1)C(=O)N1CCN(C2(Cn3cncn3)CCCC2)CC1)C1Cc2ccccc2CN1 (stereo partly specified) | 8.8 µM
O=C(N[C@H](Cc1ccc(Cl)cc1)C(=O)N1CCN(c2ccccc2)CC1)C1Cc2ccccc2CN1 (stereo partly specified) | 15 µM
O=C(N[C@H](Cc1ccc(Cl)cc1)C(=O)N1CC[N+]([O-])(c2ccccc2)CC1)C1Cc2ccccc2CN1 (stereo partly specified) | 35 µM
O=C(N[C@H](Cc1ccc(Cl)cc1)C(=O)N1CC[N+]([O-])(C2CCCCC2)CC1)C1Cc2ccccc2CN1 (stereo partly specified) | 114 µM
O=C(N[C@H](Cc1ccc(Cl)cc1)C(=O)N1CCN(C2(Cn3cncn3)CCCCC2)CC1)C1Cc2ccccc2CN1 (stereo partly specified) | 5.6 µM

Results, then the compound that gave them:

Ki | SMILES
5.2 µM | O=C(N[C@H](Cc1ccc(Cl)cc1)C(=O)N1CCN(C2CCCCC2Cn2cncn2)CC1)C1Cc2ccccc2CN1 (stereo partly specified)
6.8 µM | O=C(N[C@H](Cc1ccc(Cl)cc1)C(=O)N1CCN(C2CCCCC2)CC1)C1Cc2ccccc2CN1 (stereo partly specified)
6.5 µM | O=C(N[C@H](Cc1ccc(Cl)cc1)C(=O)N1CCN([C@H]2CCCC[C@@H]2n2cncn2)CC1)C1Cc2ccccc2CN1 (stereo partly specified)
4.4 µM | O=C(N[C@H](Cc1ccc(Cl)cc1)C(=O)N1CCN([C@@H]2CCCC[C@H]2n2cncn2)CC1)C1Cc2ccccc2CN1 (stereo partly specified)
